The source made the active and inactive calls. No cut-off for these calls is given here.
Experiments:
[1] = Drug uptake in C57BL/6N mouse whole blood at 3 mg/kg, po measured at 3 hrs; assay type: ADME, organism-based; conditions: read-out: Drug uptake
Procedure, shortened: (§1)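 Whole-blood compound exposure was measured 3 h after oral dosing (0.03-3 mg/kg) in HFD mice run through the OGTT dose titration. Unbound levels were derived using the plasma free fraction.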

[2] = Unbound plasma concentration in C57BL/6N mouse plasma at 3 mg/kg, po measured at 3 hrs; assay type: ADME, organism-based; conditions: in vivo
Mus musculus [3] = assay: Antidiabetic activity in HFD fed SSTR5 knock-out C57BL/6N mouse assessed as decrease in blood glucose AUC at 0.03 to 3 mg/kg administered as single oral dose pretreated for 60 mins followed by glucose challenge measured after 120 mins by OGTT; assay type: functional, organism-based
[4] = Unbound plasma concentration in C57BL/6N mouse plasma at 1 mg/kg, po measured at 3 hrs; assay type: ADME, organism-based; conditions: in vivo
Mus musculus [5] = assay: Antidiabetic activity in HFD fed C57BL/6N mouse assessed as decrease in blood glucose AUC at 3 mg/kg administered as single oral dose pretreated for 60 mins followed by glucose challenge measured after 120 mins by OGTT; assay type: functional; design: scale not given: the % may be the effect or the level left
Procedure, shortened: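 Oral dose titration (0.03-3 mg/kg) in HFD-fed mice, n=8. Dosing was followed by an oral glucose tolerance test. Net blood glucose AUC was expressed as % reduction versus vehicle, with P values versus vehicle.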

[6] = Fraction unbound in rat plasma at 0.1 uM using [3H]-labeled compound; assay type: ADME, cell-free
[7] = Unbound plasma concentration in C57BL/6N mouse plasma at 0.03 mg/kg, po measured at 3 hrs; assay type: ADME, organism-based; conditions: in vivo
[8] = Drug uptake in C57BL/6N mouse whole blood at 0.3 mg/kg, po measured at 3 hrs; assay type: ADME, organism-based; conditions: read-out: Drug uptake; procedure, shortened: as §1
[9] = Aqueous solubility of the compound in neutral solution; assay type: physicochemical
[10] = Oral bioavailability in rat at 2 mg/kg; assay type: ADME, organism-based; conditions: in vivo
Procedure, shortened: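 Rat pharmacokinetics after separate intravenous (1 mg/kg) and oral (2 mg/kg) dosing. Clearance is reported in mL/kg/min and half-life in hours. Oral bioavailability is given as F (%).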

[11] = biological target: Somatostatin receptor type 1 (Homo sapiens, UniProt P30872); assay: Antagonist activity at human SSTR1 expressed in CHO-K1 cell membranes; assay type: functional, cell-based
Procedure, shortened: (§2)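 Counter-screen by filtration membrane binding: competitive displacement of radiolabeled SST-28 from cell membranes expressing human SSTR1, SSTR2, SSTR3 or SSTR4. The IC50 is the mean of at least duplicate experiments within a maximal threefold range.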

Pancreatic islet [12] = assay: Induction of glucagon secretion in human pancreatic islets in presence of glucose by ELISA; assay type: functional, cell-based
Procedure, shortened: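 In the same human islet incubations, SST-14 and glucagon secretion were monitored alongside insulin.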

[13] = Volume of distribution in rat at 1 mg/kg, iv or 2 mg/kg, po; assay type: ADME, organism-based; conditions: in vivo
Pancreatic islet [14] = assay: Induction of glucose-dependent insulin secretion in human pancreatic islets at 0.5 to 5 uM preincubated for 30 mins with 16 mM glucose followed by compound addition measured after 60 mins by ELISA; assay type: functional, cell-based
Procedure, shortened: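 Isolated pancreatic islets from non-diabetic human donors were incubated with compound at 0.5 or 5 µM in 2 mM (G2) or 16 mM (G16) glucose. Insulin secretion was measured against a DMSO control, with P<0.05 significance.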

[15] = biological target: Somatostatin receptor type 4 (Homo sapiens, UniProt P31391); assay: Antagonist activity at human SSTR4 expressed in CHO-K1 cell membranes; assay type: functional, cell-based; procedure, shortened: as §2
Mus musculus [16] = assay: Induction of hypoglycemia in C57BL/6N mouse assessed as decrease in basal blood glucose levels at 3 to 30 mg/kg, po measured over 5 hrs; assay type: organism-based; conditions: in vivo
[17] = Fraction unbound in human plasma at 0.1 uM using [3H]-labeled compound; assay type: ADME, cell-free
[18] = Unbound plasma concentration in C57BL/6N mouse plasma at 0.1 mg/kg, po measured at 3 hrs; assay type: ADME, organism-based; conditions: in vivo
Mus musculus [19] = assay: Antidiabetic activity in HFD fed C57BL/6N mouse assessed as increase in circulating total GLP-1 levels at 10 mg/kg, po pretreated for 60 mins measured 5 mins post glucose challenge by OGTT; assay type: functional, organism-based
Procedure, shortened: (§3)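 The SSTR5 antagonist was given orally at 10 mg/kg, alone or combined with des-fluoro sitagliptin at 10 mg/kg, ahead of an oral glucose challenge. Blood was sampled 5 min after glucose for circulating total GLP-1, active GLP-1[7-36] amide and plasma insulin.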

Cytochrome P450 3A4 = Cytochrome P450 3A4 (Homo sapiens, UniProt P08684); assay: Inhibition of human CYP3A4; assay type: ADME
[20] = biological target: T1, Nuclear receptor subfamily 1 group I member 2 (Homo sapiens, UniProt O75469); assay: Activation of human PXR; assay type: ADME
T1 sequence (O75469 whole entry): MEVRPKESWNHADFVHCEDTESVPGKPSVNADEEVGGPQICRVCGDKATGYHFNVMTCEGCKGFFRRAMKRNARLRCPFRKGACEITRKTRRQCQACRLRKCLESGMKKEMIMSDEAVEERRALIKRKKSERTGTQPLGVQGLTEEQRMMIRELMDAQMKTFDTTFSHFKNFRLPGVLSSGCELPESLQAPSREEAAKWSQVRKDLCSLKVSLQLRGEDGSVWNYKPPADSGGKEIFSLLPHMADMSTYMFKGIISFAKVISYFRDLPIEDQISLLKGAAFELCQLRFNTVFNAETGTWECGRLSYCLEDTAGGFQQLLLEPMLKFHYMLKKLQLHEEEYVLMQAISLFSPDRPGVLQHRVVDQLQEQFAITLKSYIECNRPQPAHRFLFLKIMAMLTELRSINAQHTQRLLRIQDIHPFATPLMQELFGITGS

[21] = biological target: Voltage-gated inwardly rectifying potassium channel KCNH2 (Homo sapiens, UniProt Q12809); assay: Inhibition of MK-499 binding to human ERG
[22] = Half life in rhesus monkey at […], iv or 1 mg/kg, po; assay type: ADME, organism-based, Macaca mulatta; conditions: in vivo
[23] = Clearance in dog at […], iv or 1 mg/kg, po; assay type: ADME, organism-based, Canis lupus familiaris; conditions: in vivo
Cytochrome P450 2C9 = Cytochrome P450 2C9 (Homo sapiens, UniProt P11712); assay: Inhibition of human CYP2C9; assay type: ADME
[24] = biological target: Somatostatin receptor type 3 (Homo sapiens, UniProt P32745); assay: Antagonist activity at human SSTR3 expressed in CHO-K1 cell membranes; assay type: functional, cell-based; procedure, shortened: as §2
Mus musculus [25] = assay: Antidiabetic activity in HFD fed C57BL/6N mouse assessed as increase in plasma insulin levels at 10 mg/kg, po pretreated for 60 mins measured 5 mins post glucose challenge by OGTT; assay type: functional, organism-based; procedure, shortened: as §3

Voltage-gated inwardly rectifying potassium channel KCNH2, sequence (Q12809 whole entry): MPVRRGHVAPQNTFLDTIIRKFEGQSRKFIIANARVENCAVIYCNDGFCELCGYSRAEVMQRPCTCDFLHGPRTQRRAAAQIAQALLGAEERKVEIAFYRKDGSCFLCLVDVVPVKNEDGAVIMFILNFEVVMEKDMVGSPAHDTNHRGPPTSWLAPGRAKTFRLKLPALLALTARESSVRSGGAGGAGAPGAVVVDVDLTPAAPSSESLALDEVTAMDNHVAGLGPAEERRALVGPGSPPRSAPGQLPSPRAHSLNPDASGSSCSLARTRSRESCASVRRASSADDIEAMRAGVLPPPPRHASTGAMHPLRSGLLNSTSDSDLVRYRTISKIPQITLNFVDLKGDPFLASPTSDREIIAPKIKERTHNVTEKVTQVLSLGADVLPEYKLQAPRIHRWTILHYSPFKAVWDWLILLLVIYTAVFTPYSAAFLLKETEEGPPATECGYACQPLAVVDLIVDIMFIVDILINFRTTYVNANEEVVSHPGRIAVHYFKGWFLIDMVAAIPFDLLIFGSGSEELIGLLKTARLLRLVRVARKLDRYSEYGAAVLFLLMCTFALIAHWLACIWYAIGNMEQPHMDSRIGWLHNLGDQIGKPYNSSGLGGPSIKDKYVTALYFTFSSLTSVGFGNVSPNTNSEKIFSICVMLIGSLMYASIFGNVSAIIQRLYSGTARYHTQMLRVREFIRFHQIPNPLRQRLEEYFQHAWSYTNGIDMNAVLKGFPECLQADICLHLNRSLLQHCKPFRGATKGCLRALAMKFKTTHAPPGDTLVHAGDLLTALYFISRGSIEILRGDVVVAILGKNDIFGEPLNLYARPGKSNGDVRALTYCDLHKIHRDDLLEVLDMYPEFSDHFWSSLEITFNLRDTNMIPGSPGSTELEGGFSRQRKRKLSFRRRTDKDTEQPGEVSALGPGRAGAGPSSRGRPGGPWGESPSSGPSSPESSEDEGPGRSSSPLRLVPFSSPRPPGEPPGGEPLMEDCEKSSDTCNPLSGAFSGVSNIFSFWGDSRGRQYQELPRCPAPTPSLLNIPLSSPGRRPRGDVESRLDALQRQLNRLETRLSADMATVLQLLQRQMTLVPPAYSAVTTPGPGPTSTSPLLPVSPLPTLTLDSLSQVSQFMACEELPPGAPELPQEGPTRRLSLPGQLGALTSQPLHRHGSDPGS
Somatostatin receptor type 4, sequence (P31391 whole entry): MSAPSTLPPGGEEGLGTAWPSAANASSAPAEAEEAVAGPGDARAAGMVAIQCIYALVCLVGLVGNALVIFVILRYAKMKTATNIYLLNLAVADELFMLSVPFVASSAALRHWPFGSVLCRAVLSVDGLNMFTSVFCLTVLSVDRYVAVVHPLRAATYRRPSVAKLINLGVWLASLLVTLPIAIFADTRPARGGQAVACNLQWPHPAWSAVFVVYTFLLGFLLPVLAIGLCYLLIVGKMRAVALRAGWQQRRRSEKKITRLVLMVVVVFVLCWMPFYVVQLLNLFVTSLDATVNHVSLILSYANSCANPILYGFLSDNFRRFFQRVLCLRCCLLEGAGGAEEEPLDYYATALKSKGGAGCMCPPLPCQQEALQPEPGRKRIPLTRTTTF
Cytochrome P450 3A4, sequence (P08684 whole entry): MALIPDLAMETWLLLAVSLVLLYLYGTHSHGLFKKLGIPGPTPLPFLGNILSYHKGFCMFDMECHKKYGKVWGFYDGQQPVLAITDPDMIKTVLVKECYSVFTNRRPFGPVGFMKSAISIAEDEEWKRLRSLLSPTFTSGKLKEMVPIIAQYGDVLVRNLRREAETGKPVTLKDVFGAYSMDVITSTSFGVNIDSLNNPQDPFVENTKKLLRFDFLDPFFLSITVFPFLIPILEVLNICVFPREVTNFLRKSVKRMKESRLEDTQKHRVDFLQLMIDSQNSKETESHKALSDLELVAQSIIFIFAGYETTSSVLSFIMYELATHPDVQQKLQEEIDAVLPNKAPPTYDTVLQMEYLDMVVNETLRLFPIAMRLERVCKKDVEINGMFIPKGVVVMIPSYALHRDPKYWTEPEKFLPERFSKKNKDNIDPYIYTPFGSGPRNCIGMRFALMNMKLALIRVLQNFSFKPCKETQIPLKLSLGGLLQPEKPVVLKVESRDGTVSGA
Somatostatin receptor type 3, sequence (P32745 whole entry): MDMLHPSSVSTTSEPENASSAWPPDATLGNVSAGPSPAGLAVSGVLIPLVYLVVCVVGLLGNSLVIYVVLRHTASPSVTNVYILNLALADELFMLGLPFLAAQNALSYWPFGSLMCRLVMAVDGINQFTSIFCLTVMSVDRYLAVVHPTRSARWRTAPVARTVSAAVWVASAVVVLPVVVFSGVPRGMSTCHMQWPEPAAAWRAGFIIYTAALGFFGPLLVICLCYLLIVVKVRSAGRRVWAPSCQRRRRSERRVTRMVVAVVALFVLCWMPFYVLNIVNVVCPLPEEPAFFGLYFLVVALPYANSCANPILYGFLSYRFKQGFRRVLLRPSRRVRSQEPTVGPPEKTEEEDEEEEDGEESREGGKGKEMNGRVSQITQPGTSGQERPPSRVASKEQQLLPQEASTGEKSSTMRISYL
Cytochrome P450 2C9, sequence (P11712 whole entry): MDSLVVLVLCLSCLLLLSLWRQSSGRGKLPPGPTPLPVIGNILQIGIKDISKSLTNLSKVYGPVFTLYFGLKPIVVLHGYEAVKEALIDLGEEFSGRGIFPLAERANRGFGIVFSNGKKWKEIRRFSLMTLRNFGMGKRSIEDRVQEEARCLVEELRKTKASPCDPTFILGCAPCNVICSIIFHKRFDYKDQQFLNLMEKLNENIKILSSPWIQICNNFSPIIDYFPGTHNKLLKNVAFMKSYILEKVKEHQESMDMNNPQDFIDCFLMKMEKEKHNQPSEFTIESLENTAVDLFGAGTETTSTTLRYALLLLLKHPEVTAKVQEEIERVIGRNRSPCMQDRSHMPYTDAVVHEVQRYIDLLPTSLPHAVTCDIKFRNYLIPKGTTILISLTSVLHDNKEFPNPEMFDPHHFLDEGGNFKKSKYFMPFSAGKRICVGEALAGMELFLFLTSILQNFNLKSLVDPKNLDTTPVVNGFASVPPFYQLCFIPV
Somatostatin receptor type 1, sequence (P30872 whole entry): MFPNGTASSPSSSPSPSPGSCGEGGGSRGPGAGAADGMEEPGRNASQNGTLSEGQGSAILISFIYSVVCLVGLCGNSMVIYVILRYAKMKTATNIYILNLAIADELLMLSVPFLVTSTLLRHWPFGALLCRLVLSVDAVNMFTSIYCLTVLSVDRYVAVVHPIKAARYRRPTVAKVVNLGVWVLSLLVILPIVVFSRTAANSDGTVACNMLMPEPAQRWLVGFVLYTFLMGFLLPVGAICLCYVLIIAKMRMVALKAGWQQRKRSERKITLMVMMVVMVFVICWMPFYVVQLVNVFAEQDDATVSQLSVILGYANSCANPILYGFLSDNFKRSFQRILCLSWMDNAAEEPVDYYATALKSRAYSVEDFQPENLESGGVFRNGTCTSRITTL

- concentration at 3 h [1]: 351 nM
- Cp(f) [2]: 16.1 nM
- Cp(f) [4]: 6 nM
- Fu [6]: 5.7%
- Cp(f) [7]: 0.2 nM
- concentration at 3 h [8]: 34 nM
- solubility [9]: 300 µg/mL
- bioavailability [10]: 41%
- IC50 [11]: > 10 µM
- Vd [13]: 2.38 L/kg
- IC50 [15]: > 10 µM
- Fu [17]: 2.2%
- Cp(f) [18]: 0.5 nM
- IC50 (Cytochrome P450 3A4): > 50 µM
- Activity [20]: Not Active
- half-life [22]: 2 h
- clearance [23]: 2.2 mL/min/kg
- IC50 (Cytochrome P450 2C9): > 50 µM
- IC50 [24]: > 10 µM
SMILES: CCOc1cc(CN2CCC3(CC2)CC(=O)N(c2ccc(C(=O)O)cc2)C3)cc(OCC)c1-c1ccc(F)cc1.O=C(O)C(F)(F)F
- Activity (Mus musculus [3]): inactive
- Activity (Mus musculus [5]): 84 - 94%
- Activity (Pancreatic islet [12]): inactive
- Activity (Pancreatic islet [14]): Active
- Activity (Mus musculus [16]): Non-Toxic
- Activity (Mus musculus [19]): Active
- IC50 [21]: 45 µM
- Activity (Mus musculus [25]): Active

Reference: ChEMBL document CHEMBL4266056, “Discovery and Pharmacology of a Novel Somatostatin Subtype 5 (SSTR5) Antagonist: Synergy with DPP-4 Inhibition” (ACS Med Chem Lett, 2018)
